NPR2 activator = GC-B (human) receptor activation | P20594 | HEK293-GC-B cells, CNP EC30, cGMP TR-FRET; 0% at EC30 CNP, 100% saturating CNP | activation, % at 10 µM | 370,000 tested, 0.11% active | AID 1920062;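 active = activation at 10 µM reaching about 35% in either raw or pattern-adjusted values, limit read from the data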
GRIN3A LBD mod = modulators (binders) of human NR3A ligand-binding domain; NR3A LBD differential scanning fluorimetry, Tm shift; 0% = protein alone, 100% = glycine-bound protein; Tm shift relative to glycine control, % at 25 µM; 340,000 tested, 2.5% active; AID 1259313;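 active = melting temperature shift of at least 10% of the positive control shift, at one fixed dose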
NPR1 activator = GC-A (human) enzyme activation. P16066. HEK293 GC-A cells, cGMP TR-FRET, EC30 ANP; 0% at EC30 ANP, 100% saturating ANP. activation, % at 10 µM. 370,000 tested, 0.14% active; in the data active = activation above about 40%
JMJD2C inh = inhibitors of human GASC-1 (JMJD2C) demethylase | 330,000 tested, 0.069% active | inhibition, % at 2.35 µM | GST-JMJD2C(1-420) H3K9me3 demethylation, DELFIA europium;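 active = more than half of a compound's replicate wells show inhibition beyond 50%, single wells judged on their own value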;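 note: signal counts dimethyl H3K9 product captured on neutravidin plate; 0% = median of DMSO wells and 100% = 0.3 times that DMSO median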
Hep lipid drop = modulators of hepatic lipid droplet formation | AML12 mouse hepatocytes, oleate lipid droplets, BODIPY imaging | inhibition, % at 6.5 µM | 240,000 tested, 0.4% active | AID 1656;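 active = lipid droplet intensity inhibited by at least 50%, with more than 500 cells counted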
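Assay system: AML12 hepatocytes (mouse); Probe or stimulus: oleic acid at 100 µM to induce lipid droplet formation; Dosing: compound at 6.5 µM only; Schedule: compound with oleate, overnight; Detection: fluorescence imaging, 20x objective, two fields per well; Measure: % inhibition of lipid droplet signal.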
aDG glyco act = alpha-DG glycosylation activation; 360,000 tested, 0.22% active; activation, % at 10 µM; Pro5-aDG cells, alpha-DG glycosylation AlphaScreen (IIH6); 0% Pro5, 100% B10-LARGE cell signal;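 active = activation of at least 8% versus controls, or a plate z-score of at least 8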;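 note: Pro5 are CHO cells carrying HIG-tagged alpha-DG that lacks glycosylation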
Starred values were filed as active, the others as inactive; nt = no result shown. Hits are enriched below; roughly 3% of the tested compounds scored in any of these assays.

SMILES | NPR2 activator | GRIN3A LBD mod | NPR1 activator | JMJD2C inh | Hep lipid drop | aDG glyco act
Cc1cc(F)ccc1S(=O)(=O)Nc1ccccc1C(=O)Nc1ncn[nH]1 | -1 | -7 | -3 | 3 | nt | 0
COC(=O)c1cc2oc(C)cc2n1CC(=O)N(C)c1ccccc1 | -4 | 11* | -11 | -16 | -1 | 0
CC(=O)c1ccc(NC(=S)Nc2ccc3cn[nH]c3c2)cc1 | -5 | 10* | -3 | -36 | -17 | 0
O=C(Nc1ccc(S(=O)(=O)Nc2nccs2)cc1)c1cc(-c2ccccc2)nc2ccccc12 | -2 | 11* | -8 | 2 | 9 | 0
COC(=O)c1ccc(-c2noc(CN(Cc3ccncc3)CC3CCCO3)n2)cc1 (stereo unspecified) | -2 | -1 | -2 | -5 | 6 | 1
CCCc1nc(C)c2c(=O)[nH]c(-c3cc(S(=O)(=O)N4CCN(CC)CC4)ccc3OCC)nn12 | 65* | 0 | 53* | -10 | nt | 0
O=C(c1ccc(NC(=S)Nc2ccc(Cl)c(Cl)c2)cc1)N1CCCC1 | -3 | 15* | 4 | -14 | -46 | 0
COc1cc(NS(=O)(=O)c2ccc(NC(=S)NC(=O)c3cccs3)cc2)nc(OC)n1 | 1 | -3 | -1 | -2 | 3 | 0
O=C(Nc1nnc(-c2ccncc2)s1)Nc1ccccc1F | -3 | -1 | 2 | 8 | 0 | 0
Cc1ccc(Nc2nc(-c3cccs3)cs2)nc1 | -4 | 24* | 6 | 1 | 1 | 0
O=C1C=C(Nc2ccccc2)C(=O)c2ccccc21 | -13 | -2 | 0 | 2 | 1 | 3
CC1C(=O)N(c2ccc(S(=O)(=O)N(C)C)cc2)C1(/C=C/c1ccccc1)C(=O)NC1CCCC1 (stereo unspecified) | -1 | 28* | -3 | -3 | -2 | 0
Clc1ccc(-n2ncc3c(NCc4ccc5c(c4)OCO5)ncnc32)cc1 | -8 | 12* | 2 | 6 | -2 | 0
COc1ccc(Nc2nc(-c3cccs3)nc3ccccc23)cc1 | 0 | 27* | -3 | 5 | 14 | 0
O=C(Nc1ccncc1)C1c2ccccc2Oc2ccccc21 | 1 | 0 | -3 | -6 | 0 | 2
Cc1ccc(NC(=O)c2cccs2)cc1[N+](=O)[O-] | -5 | 2 | -12 | -2 | 22 | 0
COc1cccc(CC(=O)OCC(=O)NCC(=O)Nc2cccc(C)c2C)c1 | 6 | 0 | 3 | 0 | nt | 0
S=C(NCCCc1ccccc1)Nc1ccc(Cl)cc1 | 6 | 22* | 6 | 1 | -24 | 0
O=C(CSCc1ccc(C(=O)O)cc1)Nc1ccc2ccccc2c1 | 5 | 0 | 2 | -4 | -10 | 0
CC(C)Oc1cccc(C(=O)NC(=S)Nc2ccccc2N2CCOCC2)c1 | 9 | 20* | 13 | 1 | -12 | 0
CCc1ccccc1-c1cc(C(=O)OC)c2n(c1=O)CCC2 | 0 | nt | 1 | nt | nt | nt
O[C@@H]1C[C@H](c2ccc(Cl)cc2)N(Cc2cccs2)C[C@H]1n1cc(-c2ccc(F)cc2)nn1 | 0 | nt | 0 | nt | nt | 0
CCOc1ccc(Br)cc1S(=O)(=O)NC1=NCCCCC1 | -1 | 0 | -2 | 8 | nt | 0
CCC(=O)Nc1ccc(/C(C)=N\NC(=O)c2ccc(OC)cc2)cc1 | -1 | 19* | -4 | 0 | 19 | 0
CCOC(=O)Cc1nc(N2CCCN(C(C)=O)CC2)c2c(C)c(C(=O)OCC)sc2n1 | 9 | nt | 1 | nt | nt | nt
Oc1ccc(Br)cc1-c1cc(-c2ccccc2F)[nH]n1 | -1 | 10 | 2 | 20 | 12 | 0
CCCCc1ccc(NC(=S)Nc2ccc(Nc3ccc(OC)cc3)cc2)cc1 | -3 | 12* | 1 | -7 | -83 | 0
Cc1ccc(NC(=O)c2ccco2)c([N+](=O)[O-])c1 | -2 | -1 | 4 | 0 | 0 | 0
CC12CCC(=O)N1C(C(=O)Nc1nc(-c3ccc(F)cc3)cs1)CS2 (stereo unspecified) | 4 | 1 | 46* | 7 | nt | 0
COc1cc(OC)c(C(=O)NNC(=O)CN(C)S(=O)(=O)c2ccc(Cl)cc2)cc1OC | -2 | 35* | -3 | -3 | nt | 0

Screening data deposited in PubChem BioAssay by several laboratories.
